# MT1-MMP act inh – blocks activation of human MT1-MMP; P50281; HT1080 RFP-PRO-GFP cells, GFP/RFP ratio fluorescence, overnight; percent of plate control window, DMSO zero; GFP/RFP ratio change, % at 20 µM; 360,000 tested, 0.061% active; AID 651647;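 active = GFP/RFP ratio change of at least 30% with cell ATP level not reduced by more than half and red fluorescence within 50% of control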
#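 Material – HT1080 RFP-PRO-GFP cells · Control set – DMSO wells and RFP-L50D-GFP cells · Incubation – overnight cell settling, then overnight compound exposure, 37 °C, 5% CO2 · Compound dosing – single-point 20 µM compound, 1% DMSO · Read-out – GFP/RFP fluorescence ratio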
# PABP polyA inh – PABP-poly(A) binding inhibition | P11940 | 290,000 tested, 1% active | AID 2014 | calls only at 35 µM | PABP-poly(A) RNA binding, fluorescence polarization;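 note: calls also rest on retests at 20 µM and on dose response follow-up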
# Target sequence (P11940 whole entry, looked up): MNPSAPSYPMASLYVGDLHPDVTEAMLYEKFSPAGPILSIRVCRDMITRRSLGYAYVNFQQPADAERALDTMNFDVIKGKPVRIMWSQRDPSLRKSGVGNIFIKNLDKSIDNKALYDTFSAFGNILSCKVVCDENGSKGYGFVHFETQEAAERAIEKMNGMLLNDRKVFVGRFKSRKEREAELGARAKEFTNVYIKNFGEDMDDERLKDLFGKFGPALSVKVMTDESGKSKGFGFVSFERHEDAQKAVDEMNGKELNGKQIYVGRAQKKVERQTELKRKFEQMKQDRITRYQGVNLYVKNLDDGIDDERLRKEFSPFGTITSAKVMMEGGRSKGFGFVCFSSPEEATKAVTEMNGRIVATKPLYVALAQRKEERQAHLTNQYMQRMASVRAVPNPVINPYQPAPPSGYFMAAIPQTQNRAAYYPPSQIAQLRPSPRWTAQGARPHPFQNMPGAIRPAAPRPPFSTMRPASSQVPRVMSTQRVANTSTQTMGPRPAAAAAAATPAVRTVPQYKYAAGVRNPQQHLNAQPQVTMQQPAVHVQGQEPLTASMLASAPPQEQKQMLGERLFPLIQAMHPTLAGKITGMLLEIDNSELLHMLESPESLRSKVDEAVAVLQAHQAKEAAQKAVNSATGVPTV
# eIF4H inh – inhibitors of RNA binding by human eIF4H. Q15056. eIF4H fluorescence polarization binding assay. inhibition, % at 35 µM. 290,000 tested, 0.94% active;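 note: calls also rest on retests at 20 µM and on dose response follow-up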
# SKN-1 block – blocks SKN-1 activity in C. elegans; 360,000 tested, 0.49% active; C. elegans VP596 Pgst-4::GFP/RFP ratio, acrylamide-induced, 24 h; inhibition, % at 21.8 µM;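 active = interference check ratio from 0.5 to 1.5 plus GFP to RFP signal ratio inhibition reaching or exceeding a fixed threshold, cut at about 30% in these data, passing the limit was not always enough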
# PABP1 MLLE inh – blocks PAM2 peptide binding to the PABP1 MLLE domain | inhibition, % at 20 µM | 360,000 tested, 0.36% active | GST-MLLE / FITC-PAM2 fluorescence polarization; in the data active = inhibition above about 35%, passing the limit was not always enough;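 note: plate controls were DMSO wells with GST-MLLE for no effect and wells lacking GST-MLLE protein for full effect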
# The depositor's hits bear a star; i = inactive; ? = inconclusive; / = not tested or not shown; + = active, no number. Most compounds without a hit are left out; they make up all but 1.8% or so of the library. Unless noted, the rule behind the calls is not given here.
SMILES,MT1-MMP act inh,PABP polyA inh,eIF4H inh,SKN-1 block,PABP1 MLLE inh
CC(C)c1ccc(NS(=O)(=O)c2ccc(-n3cccn3)cc2)cc1,3.9,+,87.5*,15.6,14.7
O=C(Nc1nc2ccccc2[nH]1)c1cccc(F)c1,6.7,i,-8.7,-2.3,3.0
O=C1c2ccccc2-c2onc3c(N4CCN(CCO)CC4)cc(N4CCN(C(=O)c5ccco5)CC4)c1c23,1.9,+,83.0*,53.9,-76.3
CN(C)CCOC(=O)c1ccc2[nH]c3c(c2c1)CSCC3,1.0,i,32.6,-3.9,19.8
Cc1cc(N2CCCC2)c(F)cc1/C=C\[N+](=O)[O-],-6.5,+,58.4,-2.5,-113.0
O=C(c1coc(=O)c(Br)c1)N1CCCc2ccccc21,-4.0,+,67.0*,-3.6,-18.1
O=C(NCCCO)/C(=C/c1ccco1)NC(=O)c1ccc(Br)o1,-0.6,i,57.7*,6.7,7.9
O=C(c1cccc(Cl)c1)N(Cc1cccs1)C1CCS(=O)(=O)C1 (stereo unspecified),1.6,i,-4.0,35.6*,-6.8
CCOc1ccc(-c2nn(-c3ccccc3)cc2/C=C(\C#N)S(=O)(=O)c2ccccc2)cc1C,9.0,i,4.8,41.5*,-7.2
Cc1nc(CCNC(=O)CC2C(=O)NCCN2Cc2ccccc2)sc1C (stereo unspecified),0.5,i,7.4,4.7,37.8*
COc1cc(NS(=O)(=O)c2ccc(NC(=S)NC(=O)c3sc4ccccc4c3Cl)cc2)nc(OC)n1,1.1,i,7.4,-9.6,48.0*
O=C(c1[nH]c(C(F)(F)F)nc1-c1ccccc1)N1CCc2c([nH]c3ccccc23)C1,-7.1,/,/,-2.5,-22.5
Cc1noc(C)c1C(=O)OCC(=O)Nc1ncc(Cl)c(C)c1Cl,2.9,/,/,12.7,-10.7
Cc1nc(Oc2ccccc2)c2ccsc2n1,1.1,+,74.7*,7.2,7.2
COC(=O)C1=C(C)NC(=O)/C1=C\c1cc(C)n(-c2ccccc2C)c1C,-56.0,+,56.6*,-14.9,-13.3
CSc1nc(-c2ccco2)nn1C(=O)c1ccco1,-0.8,i,-11.6,18.5,12.6
Cc1ccc(C(=O)OCC(=O)Nc2ccc(N3CCOCC3)cc2)cc1,-1.5,/,/,8.2,7.5
Cc1ccc(-c2[nH]nc3c2C(C)C(C#N)=C(N)O3)cc1 (stereo unspecified),-1.7,i,9.9*,0.4,3.0
Cc1cc(C)n2nc(C(=O)OCC(=O)NC3CCS(=O)(=O)C3)nc2n1 (stereo unspecified),0.6,/,/,5.4,-6.3
CN(C)CCNc1ncnc2c1sc1nc(N3CCCC3)c3c(c12)CC(C)(C)OC3,7.6,i,3.9,49.7*,-8.8
O=c1c2ccccc2ncn1-c1ccc(Cl)cc1Cl,-3.2,i,-11.9,35.2*,1.8
CCNC(=S)Nc1cccc([N+](=O)[O-])c1,/,i,2.0,/,/
O=C1CSC(=S)N1c1ccccc1,11.5,/,/,18.5,5.0
Cn1nccc1C(=O)N1CCC(Cc2ccccc2)CC1,-0.3,i,8.3,37.7*,8.1
CSc1nc2ccc3nc(NC(=O)c4ccc(C)cc4)sc3c2s1,4.5,i,-7.8,-19.1,-0.6
SMILES,MT1-MMP act inh,PABP polyA inh,eIF4H inh,SKN-1 block,PABP1 MLLE inh
COc1ccc(Cc2nc3ccc(C(=O)NCCc4ncccc4C)cc3o2)cc1OC,2.4,/,/,0.3,9.0
COc1ccc(/C=C2\C(=O)NC(=S)N2C(=O)c2ccc(F)cc2)cc1,-195.2,i,48.1,12.7,-167.4
O=C(CSc1nnc(COc2ccccc2)n1Cc1ccco1)NCc1ccco1,-11.7,+,50.3*,-4.2,-86.5
Cc1ccc(C)n1-c1cc(S(=O)(=O)N2CCOCC2)ccc1N1CCCC1,-11.7,+,92.5*,6.1,1.2
COc1ccc(C(=S)N2CCN(c3ccccc3Cl)CC2)cc1OC,0.0,i,8.5,-2.6,40.1*
COc1cccc(-c2cc3nc(NCCN4CCCC4)n(C)c(=O)c3s2)c1,0.7,/,/,6.5,-11.5
Cc1cc(/C=C2\NC(=S)N(C)C2=O)ccc1N1CCCC1,-108.2,?,?,22.0,128.7
Cc1oc2ccc(O)cc2c1C(=O)c1ccc([N+](=O)[O-])cc1,-3.9,+,+,15.3,-3.5
CCCOc1ccc(-c2c(=O)n(O)c3ccccc3[n+]2[O-])cc1,3.8,i,13.5,10.5,-18.1
COc1ccc(OC)c(NC(=O)CCNC(=O)N2CC(=O)Nc3ccccc32)c1,-1.9,/,/,7.1,-0.1

# Assay outcomes from PubChem.
